Source: ChEMBL document CHEMBL1131127, “Syntheses of trans-5-oxo-hexahydro-pyrrolo[3,2-b]pyrroles and trans-5-oxo-hexahydro-furo[3,2-b]pyrroles (pyrrolidine trans-lactams and trans-lactones): new pharmacophores for elastase inhibition” (J Med Chem, 1998)

What was measured:
Prothrombin [1] = target: T1, Prothrombin (Homo sapiens, UniProt P00734); test: The compound was tested for inhibition of thrombin with a pre-incubation time of 15 min
Neutrophil elastase [2] = target: T2, Neutrophil elastase (Homo sapiens, UniProt P08246); test: The compound was tested for inhibition of human neutrophil elastase enzyme with a pre-incubation time of 40 min.
T2 sequence (P08246 whole entry): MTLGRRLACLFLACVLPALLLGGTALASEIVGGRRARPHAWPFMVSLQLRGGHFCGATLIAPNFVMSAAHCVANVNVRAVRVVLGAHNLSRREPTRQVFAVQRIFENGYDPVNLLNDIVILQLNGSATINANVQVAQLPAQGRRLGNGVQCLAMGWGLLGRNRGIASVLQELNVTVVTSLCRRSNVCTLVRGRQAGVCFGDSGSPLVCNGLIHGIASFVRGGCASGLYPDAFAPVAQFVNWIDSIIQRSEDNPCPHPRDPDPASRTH
Outline: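 Compound preincubated with HNE for 40 min, then reaction started with MeO-Succ-Ala-Ala-Pro-Val-p-nitroanilide; p-nitroanilide release monitored spectrophotometrically to give IC50. Errors quoted as standard deviations.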

Neutrophil elastase [3] = target: T2, Neutrophil elastase; test: The compound was tested for inhibition of human neutrophil elastase enzyme with a pre-incubation time of 0 min.
Outline: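 HNE IC50: compound preincubated at 30 °C with substrate MeO-Succ-Ala-Ala-Pro-Val-p-nitroanilide, reaction started by adding HNE (0 min enzyme preincubation); p-nitroanilide release followed spectrophotometrically. Errors as standard deviations.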

Chymotrypsinogen A [4] = target: T3, Chymotrypsinogen A (Bos taurus, UniProt P00766); test: The compound was tested for inhibition of Chymotrypsinogen with a pre-incubation time of 15 min
Cathepsin G = target: T4, Cathepsin G (Homo sapiens, UniProt P08311); test: The compound was tested for inhibition of cathepsin G with a pre-incubation time of 15 min
T4 sequence (P08311 whole entry): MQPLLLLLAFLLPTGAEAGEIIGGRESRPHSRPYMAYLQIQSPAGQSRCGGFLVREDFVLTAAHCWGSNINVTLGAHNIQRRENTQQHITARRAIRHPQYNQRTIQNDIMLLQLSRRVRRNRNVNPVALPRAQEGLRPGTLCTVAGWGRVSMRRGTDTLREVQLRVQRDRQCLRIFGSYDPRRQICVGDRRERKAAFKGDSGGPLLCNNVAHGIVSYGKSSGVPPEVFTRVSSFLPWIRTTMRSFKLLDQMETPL

Neutrophil elastase [5] = target: T2, Neutrophil elastase; test: The compound was tested for inhibition of human neutrophil elastase enzyme with a pre-incubation time of 15 min.
Outline: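 IC50 against HNE determined after a 15-min preincubation of compound with enzyme; substrate MeO-Succ-Ala-Ala-Pro-Val-p-nitroanilide, p-nitroanilide release read spectrophotometrically.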

Prothrombin [6] = target: T1, Prothrombin; test: The compound was tested for inhibition of thrombin with a pre-incubation time of 15 min.
Chymotrypsinogen A [7] = target: T3, Chymotrypsinogen A; test: The compound was tested for inhibition of Chymotrypsinogen with a pre-incubation time of 15 min.
Prothrombin [8] = target: T1, Prothrombin; test: The compound was tested for inhibition of thrombin with a preincubation time of 15 min

SMILES	IC50 (Prothrombin [1]) [µM]	IC50 (Neutrophil elastase [2]) [µM]	IC50 (Neutrophil elastase [3]) [µM]	IC50 (Chymotrypsinogen A [4]) [µM]	IC50 (Cathepsin G) [µM]	IC50 (Neutrophil elastase [5]) [µM]	IC50 (Prothrombin [6]) [µM]	IC50 (Chymotrypsinogen A [7]) [µM]	IC50 (Prothrombin [8]) [µM]
C=CC[C@@H]1C(=O)O[C@H]2CCN(C(=O)OCc3ccccc3)C21 (stereo partly drawn)	44.6	0.074	12.8	4.86	–	–	–	–	–
C=CC[C@H]1C(=O)O[C@H]2CCN(C(=O)OCC)C21 (stereo partly drawn)	–	–	–	4	3.6	0.069	> 200	–	–
C=CC[C@H]1C(=O)N(S(=O)(=O)c2cccc3ccccc23)[C@H]2CCN(C(=O)OCc3ccccc3)C12 (stereo partly drawn)	–	0.088	> 100	11.5	–	–	> 100	–	–
C=CC[C@H]1C(=O)N(S(C)(=O)=O)[C@H]2CCN(C(=O)OCc3ccccc3)[C@H]12	–	0.056	0.37	40.6	–	–	53.2	–	–
C=CC[C@H]1C(=O)N[C@H]2CCN(C(=O)OCc3ccccc3)[C@@H]21	–	> 500	> 500	–	–	–	> 100	> 100	–
CCC[C@@H](NC(=O)N1C(=O)C(CC)(CC)[C@@H]1Oc1ccc(C(=O)N2CCN(C)CC2)cc1)c1ccc2c(c1)OCO2	–	0.036	0.023	0.98	–	–	–	–	78.8
C=CC[C@H]1C(=O)O[C@H]2CCN(C(=O)OCc3ccccc3)C21 (stereo partly drawn)	49	0.047	0.336	15.9	–	–	–	–	–
